The record followed here is ChEMBL document CHEMBL1125713, “Synthesis and antiarrhythmic activity of cis-2,6-dimethyl-alpha,alpha-diaryl-1-piperidinebutanols” (1991).

Structures are written as SMILES. A value given as a limit tells only on which side of the number the result lay.

For assay [1], the species on record is Canis familiaris. Description: Compound was evaluated for the degree of tachycardia 160-199. The format is functional, Canis lupus familiaris. In short, it runs like this:
(§1)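 Conscious normal dogs received 5 mg/kg iv over 5 min, with heart rate from limb lead II ECG. Tachycardia was graded as severe (≥200 beats/min), moderate (160–199), slight (<160 after a rise of ≥20) or none (change <20 beats/min).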

For assay [2], the system named is Canis familiaris. Description: Antiarrhythmic effect in coronary artery ligated dogs model at a dose of 5 mg/kg, administered intravenously and value noted at 20 min. Type of assay: functional, Canis lupus familiaris, Heart. The conditions noted are these: route intravenous. The procedure, abridged:
(§2)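 Coronary-ligated dogs with ventricular arrhythmias. Dosing was 5 mg/kg in 10–20 mL isotonic saline, given as an iv infusion over 5 min. Limb lead II ECG was monitored continuously for up to 6 h. Percent normal sinus beats was scored at control, end of dose, 20 min and 1 h. Values are mean ± SEM for three or more animals, mean ± SD for two.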

For assay [3], the system named is Canis familiaris. Description: Compound was evaluated for the heart rate effect in normal dogs at a dose of 5 mg/kg, administered intravenously and value noted at 20 min. Type of assay: functional, Canis lupus familiaris. The conditions noted are these: route intravenous. The procedure, abridged:
(§3)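 Conscious normal dogs, trained and sling-restrained, received the same iv dosing: 5 mg/kg infused over 5 min. Heart rate came from continuous limb lead II ECG at control, end of dose, 20 min and 1 h. Values are mean ± SD for two dogs.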

The test system of assay [4] is Canis familiaris. Briefly: Antiarrhythmic effect in coronary artery ligated dogs model at a dose of 5 mg/kg, value noted at end dose. The format is functional, Canis lupus familiaris, Heart. In short, it runs like this: as §2
The species entered for assay [5] is Canis familiaris. Description: Compound was evaluated for the duration of sustained effect. Type of assay: functional, Canis lupus familiaris. The procedure, abridged:
(§4)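 Normal dogs received 5 mg/kg iv over 5 min, with heart rate tracked by continuous ECG. Dogs above 140 beats/min were followed until the rate fell to 140. The sustained effect was rated long (>2 h), moderate (0.5–2 h) or short (<0.5 h).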

Assay [6] has as its system Canis familiaris. Description: Compound was evaluated for the heart rate effect in normal dogs at a dose of 5 mg/kg, administered intravenously and value noted at end dose. Type of assay: functional, Canis lupus familiaris. The following applies: route intravenous. In short, it runs like this:
as §3

For assay [7], the species on record is Canis familiaris. Description: Compound was evaluated for the activity rating. Type of assay: functional, Canis lupus familiaris. In short, it runs like this:
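In ligated dogs given 5 mg/kg iv over 5 min, group % normal beats was plotted at end of dose, 20 min and 1 h. The area under this curve minus the control area was divided by the same area for an ideal response (100% normal beats for the whole hour), then multiplied by 100.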

Assay [8] concerns Canis familiaris. Briefly: Compound was evaluated for the heart rate effect in normal dogs at a dose of 5 mg/kg, administered intravenously and value noted at 1h. The following applies: route intravenous. The format is functional, Canis lupus familiaris. The procedure, abridged: as §3
Assay [9] deals with Canis familiaris. Description: Antiarrhythmic effect in coronary artery ligated dog model at a dose of 5 mg/kg, administered intravenously and value noted at 1 hr. Type of assay: functional, Canis lupus familiaris, Heart. The conditions noted are these: route intravenous. The procedure, abridged: as §2
The species named for assay [10] is Canis familiaris. Description: Compound was evaluated for the degree of tachycardia. Type of assay: functional, Canis lupus familiaris. The procedure, abridged: as §1
The species named for assay [11] is Canis familiaris. Description: Compound was evaluated for the degree of tachycardia; 160-199. The format is functional, Canis lupus familiaris. The procedure, abridged: as §1
For assay [12], the species on record is Canis familiaris. Description: Compound was evaluated for the duration of sustained effect; 0.5-2. The format is functional, Canis lupus familiaris. The procedure, abridged: as §4

For the molecule `CC1CCCC(C)N1CCCC(C#N)(c1ccccc1)c1ccccc1.Cl` (configuration not stated), the Heart rate in assay [1] is 160 beats min-1; in assay [3] it was 147 beats min-1; in [6], 168 beats min-1; in assay [8], 137 beats min-1. For the same molecule, the Normal beats in assay [2] is listed as 88%; in [4] it was 90%; in assay [9], 65%. Also, the Duration in [5] is greater than 2 h. For the same molecule, the Activity rating in [7] came out at 82.
For the molecule `CC1CCCC(C)N1CCCC(c1ccccc1)c1ccccc1.Cl` (configuration not stated), the Normal beats in [2] is on record as 97%; in assay [4], 95%; in assay [9], 92%. The Beats/min is 218 in [3], 255 in assay [6], “>=200” in assay [10] and 179 in assay [8]. This molecule yielded a Duration in [5] greater than 2 h. Moreover, in assay [7], the Activity rating worked out at 94.
Consider `CC1CCCC(C)N1CCCC(C(N)=O)(c1ccccc1)c1ccccn1` (configuration not stated), for which the values for the Normal beats in assay [2], in [4] and in assay [9] were 87%, 96% and 62%, respectively. Moreover, the Heart rate was 145 beats min-1 in assay [3], 160 beats min-1 in [11], 197 beats min-1 in assay [6] and 129 beats min-1 in [8]. For the same molecule, the Duration in assay [12] came to 0.5 h. In assay [7], this molecule gave an Activity rating of 80.
